Active and inactive are the calls of the source. The rule behind the calls is not given here.
Legend:
[1] = target: T1, Ecto-NOX disulfide-thiol exchanger 2 (Homo sapiens) (UniProt Q16206); assay: Inhibition of tNOX in human AGS cells assessed as reduction in cell migration; format: cell-based
T1 sequence (whole entry): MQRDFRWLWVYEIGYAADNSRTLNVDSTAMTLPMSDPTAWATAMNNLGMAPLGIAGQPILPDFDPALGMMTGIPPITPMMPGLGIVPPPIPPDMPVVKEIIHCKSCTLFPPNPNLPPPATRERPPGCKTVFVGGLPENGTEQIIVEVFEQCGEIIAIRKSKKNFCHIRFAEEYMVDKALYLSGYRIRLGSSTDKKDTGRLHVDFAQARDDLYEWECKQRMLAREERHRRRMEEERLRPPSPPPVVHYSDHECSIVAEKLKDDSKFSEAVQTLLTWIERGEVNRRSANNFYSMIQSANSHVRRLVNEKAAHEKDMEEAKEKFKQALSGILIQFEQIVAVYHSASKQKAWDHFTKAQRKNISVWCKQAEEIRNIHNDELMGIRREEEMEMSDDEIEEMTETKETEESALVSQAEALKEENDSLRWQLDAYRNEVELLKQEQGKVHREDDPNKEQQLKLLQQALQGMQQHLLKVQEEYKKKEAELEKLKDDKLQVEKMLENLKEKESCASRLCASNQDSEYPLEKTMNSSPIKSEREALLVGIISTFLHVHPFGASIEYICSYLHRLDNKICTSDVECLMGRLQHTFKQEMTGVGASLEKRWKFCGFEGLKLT

AGS [2] = assay: Induction of apoptosis in human AGS cells assessed as change in mitochondrial transmembrane potential incubated for 1.5 hrs by DiOC6(3) dye-based flow cytometric analysis; format: functional, cell-based
CCRF-CEM = assay: Antiproliferative activity against human CEM cells after 72 hrs by MTT assay; format: functional, cell-based
[3] = Antiproliferative activity against human HCT116 cells after 72 hrs by MTT assay; format: functional, cell-based; settings: HCT-116, 72 h
[4] = Drug uptake in human K562/4 cells at 3 uM incubated for 2 hrs by flow cytometric analysis; format: ADME, cell-based; settings: k562/4, 2 h
Outline: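 K562 and K562/4 cells incubated 2 h with 3 µM compound; uptake measured by flow cytometry as ratios (arbitrary units) of mean fluorescence channels of the histograms; verapamil (10 µM), a Pgp transport blocker, added 30 min before compound where used.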

AGS [5] = assay: Induction of apoptosis in human AGS cells after 24 hrs by annexin V-FITC staining-based flow cytometric analysis; format: functional, cell-based
Outline: (§1)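 AGS cells exposed to compound for 24 h; Annexin V-FITC staining and flow cytometry used to give percentage of apoptotic cells; mean ± S.E. from at least three independent experiments.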

AGS [6] = assay: Induction of apoptosis in human AGS cells assessed as necrotic cells at 0.05 uM after 24 hrs by annexin V-FITC staining-based flow cytometric analysis (Rvb=0.9%); format: functional; outline: as §1
AGS [7] = assay: Induction of apoptosis in human AGS cells assessed as necrotic cells at 1 uM after 24 hrs by annexin V-FITC staining-based flow cytometric analysis (Rvb=0.9%); format: functional; outline: as §1
AGS [8] = assay: Induction of apoptosis in human AGS cells assessed as early apoptotic cells at 0.1 uM after 24 hrs by annexin V-FITC staining-based flow cytometric analysis (Rvb=7.2%); format: functional; outline: as §1
AGS [9] = assay: Induction of apoptosis in human AGS cells assessed as viable cells at 0.1 uM after 24 hrs by annexin V-FITC staining-based flow cytometric analysis (Rvb=91.5%); format: functional; settings: read-out: Activity; outline: as §1
AGS [10] = assay: Upregulation of phosphorylated p53 level in human AGS cells at 1 and 5 uM after 24 hrs by Western blot analysis; format: functional, cell-based
AGS [11] = assay: Downregulation of Bid protein level in human AGS cells after 24 hrs by Western blot analysis; format: functional, cell-based
AGS [12] = assay: Downregulation of tNOX protein level in human AGS cells at 0.1 to 0.5 uM after 24 hrs by Western blot analysis; format: functional, cell-based
AGS [13] = assay: Increase in intracellular NAD+/NADH ratio in human AGS cells at 5 uM incubated for 5 mins; format: functional, cell-based
AGS [14] = assay: Downregulation of SIRT1 protein level in human AGS cells at 1 and 5 uM after 24 after 24 hrs by Western blot analysis; format: functional, cell-based
AGS [15] = assay: […] in human AGS cells assessed as upregulation of E-Cad after 24 hrs by Western blot analysis; format: functional, cell-based
MRC5 = assay: Antiproliferative activity against human MRC5 cells after 72 hrs by cell impedance based study; settings: MRC5, 72 h
[16] = Antiproliferative activity against mouse NIH/3T3 cells after 48 hrs by cell impedance based study; settings: NIH3T3, 48 h
Calf thymus DNA = assay: Binding affinity to calf thymus double stranded DNA assessed as number of base pairs covered by one molecule of compound by spectrophotometric titration method; format: nucleic-acid assay; settings: Bos taurus

CNCCNc1c2c(c(NCCNC)c3occc13)C(=O)c1ccccc1C2=O
inhibition [1]: Active
Activity (AGS [2]): Active
IC50 (CCRF-CEM): 190 nM
IC50 [3]: 100 nM
Drug uptake [4]: Active
Activity (AGS [5]): Dose-dependent effect
Activity (AGS [6]): 7.5%
Activity (AGS [7]): 15.4%
Activity (AGS [8]): 25.1%
viability at 0.1 µM (AGS [9]): 63.2%
Activity (AGS [10]): Active
Activity (AGS [11]): Active
Activity (AGS [12]): Active
Activity (AGS [13]): inactive
Activity (AGS [14]): Active
Activity (AGS [15]): Active
IC50 (MRC5): 780 nM
IC50 [16]: 230 nM
Activity (Calf thymus DNA): 3

Source: ChEMBL document CHEMBL3745659, “Synthesis and Characterization of 4,11-Diaminoanthra[2,3-b]furan-5,10-diones: Tumor Cell Apoptosis through tNOX-Modulated NAD(+)/NADH Ratio and SIRT1” (J Med Chem, 2015)
